Data published in ChEMBL document CHEMBL4325889, “Natural products hybrids: 3,5,4'-Trimethoxystilbene-5,6,7-trimethoxyflavone chimeric analogs as potential cytotoxic agents against diverse human cancer cells” (Eur J Med Chem, 2019).

Key:
Assay type in all cases: functional
[1] = system: KM12; test: Growth inhibition of human KM12 cells at 10 uM after 48 hrs by SRB assay relative to control; conditions: KM12, 48 h, read-out: GI
Method in brief: (§1)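 Screened at the National Cancer Institute by the standard NCI protocol using the sulforhodamine B assay, which measures cellular protein. Single dose of 10 µM. Result is percent growth inhibition; values above 100% mean cell number fell below the initial population. Values are the average of duplicates.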

[2] = system: NCI-H460; test: Growth inhibition of human NCI-H460 cells at 10 uM after 48 hrs by SRB assay relative to control; conditions: NCI-H460, 48 h, read-out: GI; method in brief: as §1
[3] = system: HCT-15; test: Growth inhibition of human HCT15 cells at 10 uM after 48 hrs by SRB assay relative to control; conditions: HCT-15, 48 h, read-out: GI; method in brief: as §1
[4] = system: A549; test: Growth inhibition of human A549 cells at 10 uM after 48 hrs by SRB assay relative to control; conditions: A549, 48 h, read-out: GI; method in brief: as §1
[5] = system: SNB-75; test: Growth inhibition of human SNB75 cells at 10 uM after 48 hrs by SRB assay relative to control; conditions: SNB-75, 48 h, read-out: GI
Method in brief: (§2)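 NCI screen against its human cancer cell line panel by the standard NCI protocol, SRB protein stain. Single dose of 10 μM. Percent growth inhibition versus control; values above 100% mean the cell population fell below the starting number. Each value is the mean of duplicates.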

[6] = system: OVCAR-4; test: Growth inhibition of human OVCAR4 cells at 10 uM after 48 hrs by SRB assay relative to control; conditions: OVCAR-4, 48 h, read-out: GI; method in brief: as §1
[7] = system: K562; test: Growth inhibition of human K562 cells at 10 uM after 48 hrs by SRB assay relative to control; conditions: K562, 48 h, read-out: GI; method in brief: as §1
[8] = system: Hs-578T; test: Growth inhibition of human Hs 578T cells at 10 uM after 48 hrs by SRB assay relative to control; conditions: read-out: GI; method in brief: as §1
[9] = system: SK-MEL-28; test: Growth inhibition of human SK-MEL-28 cells at 10 uM after 48 hrs by SRB assay relative to control; conditions: SK-MEL-28, 48 h, read-out: GI; method in brief: as §1
[10] = system: NCI-H226; test: Growth inhibition of human NCI-H226 cells at 10 uM after 48 hrs by SRB assay relative to control; conditions: NCI-H226, 48 h, read-out: GI; method in brief: as §1
[11] = system: MCF7; test: Growth inhibition of human MCF7 cells at 10 uM after 48 hrs by SRB assay relative to control; conditions: MCF7, 48 h, read-out: GI; method in brief: as §1
[12] = system: RPMI-8226; test: Growth inhibition of human RPMI8226 cells at 10 uM after 48 hrs by SRB assay relative to control; conditions: RPMI-8226, 48 h, read-out: GI; method in brief: as §1
[13] = system: HOP-62; test: Growth inhibition of human HOP62 cells at 10 uM after 48 hrs by SRB assay relative to control; conditions: HOP-62, 48 h, read-out: GI; method in brief: as §1
[14] = system: SW-620; test: Growth inhibition of human SW620 cells at 10 uM after 48 hrs by SRB assay relative to control; conditions: SW-620, 48 h, read-out: GI; method in brief: as §2
[15] = system: OVCAR-3; test: Growth inhibition of human OVCAR3 cells at 10 uM after 48 hrs by SRB assay relative to control; conditions: OVCAR-3, 48 h, read-out: GI; method in brief: as §1
[16] = system: RXF 393; test: Growth inhibition of human RXF393 cells at 10 uM after 48 hrs by SRB assay relative to control; conditions: RXF 393, 48 h, read-out: GI; method in brief: as §1
[17] = system: SR; test: Growth inhibition of human SR cells at 10 uM after 48 hrs by SRB assay relative to control; conditions: read-out: GI; method in brief: as §2
[18] = system: UACC-257; test: Growth inhibition of human UACC257 cells at 10 uM after 48 hrs by SRB assay relative to control; conditions: UACC-257, 48 h, read-out: GI; method in brief: as §2
[19] = system: SK-MEL-5; test: Growth inhibition of human SK-MEL-5 cells at 10 uM after 48 hrs by SRB assay relative to control; conditions: SK-MEL-5, 48 h, read-out: GI; method in brief: as §1
[20] = system: SNB-19; test: Growth inhibition of human SNB19 cells at 10 uM after 48 hrs by SRB assay relative to control; conditions: SNB-19, 48 h, read-out: GI; method in brief: as §2
[21] = system: SN12C; test: Growth inhibition of human SN12C cells at 10 uM after 48 hrs by SRB assay relative to control; conditions: read-out: GI; method in brief: as §1
[22] = system: MDA-MB-435; test: Growth inhibition of human MDA-MB-435 cells at 10 uM after 48 hrs by SRB assay relative to control; conditions: MDA-MB-435, 48 h, read-out: GI; method in brief: as §1
[23] = system: MOLT-4; test: Growth inhibition of human MOLT4 cells at 10 uM after 48 hrs by SRB assay relative to control; conditions: MOLT-4, 48 h, read-out: GI; method in brief: as §1
[24] = system: NCI-H23; test: Growth inhibition of human NCI-H23 cells at 10 uM after 48 hrs by SRB assay relative to control; conditions: NCI-H23, 48 h, read-out: GI; method in brief: as §1
[25] = system: DU-145; test: Growth inhibition of human DU145 cells at 10 uM after 48 hrs by SRB assay relative to control; conditions: DU-145, 48 h, read-out: GI; method in brief: as §1
[26] = system: TK-10; test: Growth inhibition of human TK10 cells at 10 uM after 48 hrs by SRB assay relative to control; conditions: TK-10, 48 h, read-out: GI; method in brief: as §2
[27] = system: Malme-3M; test: Growth inhibition of human MALME-3M cells at 10 uM after 48 hrs by SRB assay relative to control; conditions: read-out: GI; method in brief: as §1
[28] = system: 786-0; test: Growth inhibition of human 786-0 cells at 10 uM after 48 hrs by SRB assay relative to control; conditions: 786-0, 48 h, read-out: GI; method in brief: as §1
[29] = system: HCC 2998; test: Growth inhibition of human HCC2998 cells at 10 uM after 48 hrs by SRB assay relative to control; conditions: HCC 2998, 48 h, read-out: GI; method in brief: as §1
[30] = system: NCI-H522; test: Growth inhibition of human NCI-H522 cells at 10 uM after 48 hrs by SRB assay relative to control; conditions: NCI-H522, 48 h, read-out: GI; method in brief: as §1
[31] = system: OVCAR-8; test: Growth inhibition of human OVCAR8 cells at 10 uM after 48 hrs by SRB assay relative to control; conditions: OVCAR-8, 48 h, read-out: GI; method in brief: as §1
[32] = system: UACC-62; test: Growth inhibition of human UACC62 cells at 10 uM after 48 hrs by SRB assay relative to control; conditions: UACC-62, 48 h, read-out: GI; method in brief: as §2
[33] = system: ACHN; test: Growth inhibition of human ACHN cells at 10 uM after 48 hrs by SRB assay relative to control; conditions: read-out: GI; method in brief: as §1
[34] = system: MDA-MB-468; test: Growth inhibition of human MDA-MB-468 cells at 10 uM after 48 hrs by SRB assay relative to control; conditions: MDA-MB-468, 48 h, read-out: GI; method in brief: as §1
[35] = system: CCRF-CEM; test: Growth inhibition of human CCRF-CEM cells at 10 uM after 48 hrs by SRB assay relative to control; conditions: read-out: GI; method in brief: as §1

| Structure (SMILES) | inhibition of growth at 10 µM [1] [%] | inhibition of growth at 10 µM [2] [%] | inhibition of growth at 10 µM [3] [%] | inhibition of growth at 10 µM [4] [%] | inhibition of growth at 10 µM [5] [%] | inhibition of growth at 10 µM [6] [%] | inhibition of growth at 10 µM [7] [%] | inhibition of growth at 10 µM [8] [%] | inhibition of growth at 10 µM [9] [%] | inhibition of growth at 10 µM [10] [%] | inhibition of growth at 10 µM [11] [%] | inhibition of growth at 10 µM [12] [%] | inhibition of growth at 10 µM [13] [%] | inhibition of growth at 10 µM [14] [%] | inhibition of growth at 10 µM [15] [%] | inhibition of growth at 10 µM [16] [%] | inhibition of growth at 10 µM [17] [%] | inhibition of growth at 10 µM [18] [%] | inhibition of growth at 10 µM [19] [%] | inhibition of growth at 10 µM [20] [%] | also measured |
| --- | --- | --- | --- | --- | --- | --- | --- | --- | --- | --- | --- | --- | --- | --- | --- | --- | --- | --- | --- | --- | --- |
| COc1cc(NC(=O)c2cccc(-c3cc(=O)c4c(OC)c(OC)c(OC)cc4o3)c2)cc(OC)c1OC | 54.2 | 70 | 59.3 | 56.5 | 25.3 | 25.1 | 72.4 | 90.8 | 36.5 | 41.5 | 65.7 | 99.7 | 62.5 | 33 | 59.2 | 46.8 | 70.2 | 47.2 | 91.7 | 43.7 | inhibition of growth at 10 µM [21]: 54.1%; inhibition of growth at 10 µM [22]: 93.6%; inhibition of growth at 10 µM [23]: 89.6%; inhibition of growth at 10 µM [24]: 51.2%; inhibition of growth at 10 µM [25]: 45.7%; inhibition of growth at 10 µM [26]: 30.6%; inhibition of growth at 10 µM [27]: 43.6%; inhibition of growth at 10 µM [28]: 68.2%; inhibition of growth at 10 µM [29]: 25.9%; inhibition of growth at 10 µM [30]: 65.3%; inhibition of growth at 10 µM [31]: 69.1%; inhibition of growth at 10 µM [32]: 49.5%; inhibition of growth at 10 µM [33]: 43.3%; inhibition of growth at 10 µM [34]: 52.6%; inhibition of growth at 10 µM [35]: 68.7% |
| COc1cccc(C(=O)Nc2cccc(-c3cc(=O)c4c(O)c(OC)c(OC)cc4o3)c2)c1 | 43.7 | 45.6 | 58.4 | 35.4 | 13.1 | 33.4 | 69.2 | 34.1 | 22.5 | 36.3 | 34.9 | 74.2 | 37.1 | 19 | 34.1 | 1.37 | 54.8 | 25.9 | 48.9 | 16.6 | inhibition of growth at 10 µM [21]: 34.9%; inhibition of growth at 10 µM [22]: 33.6%; inhibition of growth at 10 µM [23]: 49.3%; inhibition of growth at 10 µM [24]: 32.6%; inhibition of growth at 10 µM [25]: 36.7%; inhibition of growth at 10 µM [26]: 16.7%; inhibition of growth at 10 µM [27]: 29.5%; inhibition of growth at 10 µM [28]: 26.7%; inhibition of growth at 10 µM [29]: 11.8%; inhibition of growth at 10 µM [30]: 56.9%; inhibition of growth at 10 µM [31]: 50.7%; inhibition of growth at 10 µM [32]: 39.1%; inhibition of growth at 10 µM [33]: 35.5%; inhibition of growth at 10 µM [34]: 28.8%; inhibition of growth at 10 µM [35]: 50.5% |
| COc1cc2oc(-c3cccc(C(=O)Nc4ccccc4)c3)cc(=O)c2c(O)c1OC | 42.2 | 66.3 | 7.23 | 39.7 | 78.2 | 120 | 2.93 | 88.9 | 12.6 | 26.8 | 21.9 | 16.5 | 91.1 | 5.67 | 29.9 | 43.5 | 4.29 | 15.7 | 28.3 | 42.3 | inhibition of growth at 10 µM [21]: 25.2%; inhibition of growth at 10 µM [22]: 41.7%; inhibition of growth at 10 µM [23]: 0.26%; inhibition of growth at 10 µM [24]: 13.1%; inhibition of growth at 10 µM [25]: 34.4%; inhibition of growth at 10 µM [26]: 39.2%; inhibition of growth at 10 µM [27]: 35.5%; inhibition of growth at 10 µM [28]: 68.5%; inhibition of growth at 10 µM [29]: 10.3%; inhibition of growth at 10 µM [30]: 8.74%; inhibition of growth at 10 µM [31]: 84.6%; inhibition of growth at 10 µM [32]: 61.1%; inhibition of growth at 10 µM [33]: 42%; inhibition of growth at 10 µM [34]: 30.6%; inhibition of growth at 10 µM [35]: -0.19% |
